Read-outs that look alike come from different tables or passages of the source.
Experiments:
[1] = test system: PfMDR1 mutant lines versus parental ABS parasites (Dd2-B2, FCB); test: Drug susceptibility profiling of HHQ-resistant lines in ABS parasites; type: cell-based, Plasmodium falciparum; conditions: for susceptibility in GNF-Pf-5668-3C4D2 compared to PfMDR1^edF1072L: i.e. higher IC50 values; for fold increased susceptibility compared to wild-type Dd2-B2: GNF-Pf-5668-3C4D2 line (four pfmdr1 copies + F1072L (AB 69%)); for changes in susceptibility: all three lines: PfMDR1^edF1072L, PfMDR1^selY290F
[2] = test system: Dd2-B2 late rings; test: Hb endocytosis by Western blot; type: cell-based, Plasmodium falciparum; conditions: 5′ the IC50 for 5 h, normalized to DMSO control
How it was run: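 Sorbitol-synchronized parasites were exposed to test compound at 5x IC50 for 5 h, starting at the late ring stage. Lysates were blotted to nitrocellulose and probed overnight at 4°C with rabbit anti-human Hb (1:5,000) and anti-β-actin (1:2,000). Detection was by ECL. Hb band intensities were normalized to β-actin and compared with untreated controls. Repeated on 3–4 independent occasions.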

[3] = test system: PfMDR1^selY290F parasites; test: Heme fractionation assay; type: cell-based, Plasmodium falciparum; conditions: MQ with increasing concentrations; LMF at 1–2′ IC50
How it was run: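 Early ring-stage, sorbitol-synchronized parasites were exposed to test compound at 0.1, 0.25, 0.5, 1 and 2x the ABS IC50. Heme species were fractionated and normalized to the number of cells analyzed, counted by flow cytometry of an aliquot. Significance was tested by two-tailed t-tests.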

[4] = test system: Dd2-B2 parasites; test: Heme fractionation assay; type: cell-based, Plasmodium falciparum; conditions: for heme fractionation effect compared to untreated controls: 0.1 to 2′ IC50
[5] = test system: compound-exposed Pf GAMs in Anopheles stephensi mosquitoes; test: Membrane-feeding assay with A. stephensi mosquitoes; type: in vivo, Plasmodium falciparum; conditions: for reduction in oocyst density per infected mosquito midgut: GAMs pre-treated at 3x late-stage IC50; for reduction in infection prevalence (percentage of infected mosquitoes): GAMs pre-treated at 3x late-stage IC50, 3 days, then 4 days without compound
How it was run: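 Day-12 gametocytes were treated 3 days at 1x or 3x their late-stage IC50, with compound refreshed daily, then held 4 days without compound. Controls were 0.25% DMSO and methylene blue at 3x. Stage V cultures (50% Hct, 0.01–0.16% parasitemia) were membrane-fed for 30 min to A. stephensi, kept at 26°C and 78% RH. Midguts were dissected on day 7–8, stained with mercurochrome and oocysts counted blind. Prevalence is the percentage of mosquitoes with at least one oocyst.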

[6] = test system: male gametes from stage V GAMs; test: Dual gamete formation assay, male gamete formation; type: cell-based, Plasmodium falciparum; conditions: for IC50: Plasmodium falciparum, 24 h
[7] = test system: female gametes from stage V GAMs; test: Dual gamete formation assay, female gamete formation; type: cell-based, Plasmodium falciparum; conditions: for IC50: Plasmodium falciparum, 24 h
[8] = test system: NF54^Pfs16 early-stage GAMs; test: Luciferase-based early-stage gametocyte inhibition assay; type: cell-based, Plasmodium falciparum; conditions: in words
How it was run: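 Gametocytes on day 1 of gametocytogenesis were set at 10% parasitemia and 0.5% Hct. They were kept in medium with 50 mM N-acetyl-D-glucosamine, refreshed daily. Compound was added at 0.4% DMSO final. Controls were DMSO (0% inhibition) and 5 μM puromycin (100% inhibition). After 72 h at 37°C in 5% O₂/5% CO₂/90% N₂, Steadylite was added, followed by 60 min lysis at room temperature and a luminescence read. Potency used serial dilutions up to 40 μM, three per log, on two independent occasions.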

[9] = test system: HEK293 human embryonic kidney cell line; test: HEK293 cytotoxicity; type: cell-based; conditions: at 40 μM, 72 h
How it was run: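 Cells were grown in DMEM with 10% fetal calf serum and seeded at 2,000 cells/well, then left overnight at 37°C in 5% CO₂ to adhere. Test compound was added as a serial dilution with a maximum of 40 μM, at 0.4% DMSO final, for 72 h. Medium was then replaced with serum-free DMEM containing 44 μM resazurin for 4–6 h. Fluorescence was read at 530/595 nm. Two biological replicates.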

[10] = test system: 3D7 (drug-sensitive) ABS parasites; test: Imaging-based asexual blood stage high-throughput assay; type: cell-based, Plasmodium falciparum; conditions: read-out: ABS IC50; drug-sensitive 3D7, 72 h
How it was run: (§1)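 Sorbitol-synchronized parasites were seeded at 2% parasitemia and 0.3% Hct and exposed to test compound for 72 h at 37°C in 5% O₂/5% CO₂/90% N₂. Cells were then permeabilized with 0.01% Triton X-100, 0.001% saponin and 5 mM EDTA, and stained with 0.5 μg/mL DAPI for at least 6 h at room temperature in the dark. Confocal imaging used 405 nm excitation. Parasites were counted from spot size and intensity. Two independent cultures.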

[11] = test system: NF54^Pfs16 late-stage GAMs; test: Image-based late-stage gametocyte inhibition assay; type: cell-based, Plasmodium falciparum; conditions: in words
How it was run: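 Day-8 stage IV gametocytes were MACS-purified and set at 10% parasitemia and 0.1% Hct, with 0.4% DMSO final. They were incubated 72 h at 37°C in 5% O₂/5% CO₂/90% N₂, then stained overnight with MitoTracker Red CM-H₂XRos. Confocal imaging counted viable mature gametocytes per imaged area; 5 μM puromycin was the control. Screening used 2 μM in triplicate. Potency used serial dilutions up to 40 μM, three per log, on two independent occasions.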

[12] = test system: male GAM exflagellation; test: Male GAM exflagellation of GAM cultures used for membrane feeding; type: cell-based, Plasmodium falciparum; conditions: GAM cultures exposed at 3x late-stage IC50
[13] = test system: NITD609-R^Dd2 clone #2 (PfATP4 mutant line); test: Imaging-based asexual blood stage high-throughput assay; type: cell-based, Plasmodium falciparum; conditions: read-out: ABS IC50, 72 h
How it was run: as §1

[14] = test system: Dd2 (multidrug-resistant) ABS parasites; test: Imaging-based asexual blood stage high-throughput assay; type: cell-based, Plasmodium falciparum; conditions: read-out: ABS IC50; multidrug-resistant Dd2, 72 h
[15] = test system: cultured P. berghei liver-stage parasites; conditions: cited from earlier work
[16] = test system: P. berghei ANKA MRA868 ABS parasites; test: 4-day Peters test; type: in vivo, P. berghei in CD-1 mice; conditions: 4 doses, 96 h post infection
How it was run: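 Female CD-1 mice (5 weeks old, 22–25 g; four per group) were infected intraperitoneally with 1x10⁶ parasites. The test compound was given intraperitoneally at 2, 24, 48 and 72 h after infection, in 20% DMSO in water. Controls were solvent only and DHA at 30 mg/kg. Parasitemia was read by microscopy at 96 h. Groups were randomized and blinded. The 100 mg/kg groups were tested once.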

[17] = test system: P. berghei ANKA MRA868 GAMs, Anopheles stephensi mosquitoes; test: In vivo transmission-blocking effect; parameters: species or system P. berghei in CD-1 mice; conditions: mice given two doses 12 h apart: 100 mg/kg GNF compounds, 30 mg/kg DHA
[18] = PfMDR1^selY290F (GNF-Pf-5660-2B6H1)

## CCCCN(CCCC)CC(O)c1cc(Cl)cc2c1-c1ccc(Cl)cc1/C2=C/c1ccc(Cl)cc1 (stereo not shown) [LMF, Lumefantrine]
[1]; PfMDR1^edF1072L
  fold higher susceptibility versus Dd2-B2: 3.1 fold
[1]; PfMDR1^edS1075I
  fold increased susceptibility versus Dd2-B2: unchanged
[1]; [18]
  fold higher susceptibility versus Dd2-B2: 1.9 fold
[1]
  susceptibility in GNF-Pf-5668-3C4D2 compared to PfMDR1^edF1072L: decreased susceptibility
[2]
  reduction of Hb levels within parasites: no significant changes
[3]
  Hz and total heme iron levels: reduction
[4]
  heme fractionation effect compared to untreated controls: little or no effect

## OC(c1cc(C(F)(F)F)nc2c(C(F)(F)F)cccc12)C1CCCCN1 (stereo not shown) [MQ, mefloquine]
[1]
  fold increased susceptibility compared to wild-type Dd2-B2: 1.4 fold
  susceptibility in GNF-Pf-5668-3C4D2 compared to PfMDR1^edF1072L: decreased susceptibility
[1]; PfMDR1^edF1072L
  fold higher susceptibility versus Dd2-B2: 3.6 fold
[1]; PfMDR1^edS1075I
  fold increased susceptibility versus Dd2-B2: 1.4 fold
[1]; [18]
  fold higher susceptibility versus Dd2-B2: 2.0 fold
[2]
  reduction of Hb levels within parasites: no significant changes
[3]
  Hz and total heme iron levels: reductions
[4]
  heme fractionation effect compared to untreated controls: little or no effect
[4]; 2′ the IC50
  fold decrease in Hz levels: 1.6 fold

## C=C[C@H]1C[N@@]2CC[C@H]1C[C@H]2[C@H](O)c1ccnc2ccc(OC)cc12 [QN, quinine]
[1]
  fold increased susceptibility compared to wild-type Dd2-B2: 1.7 fold
  susceptibility in GNF-Pf-5668-3C4D2 compared to PfMDR1^edF1072L: decreased susceptibility
[1]; PfMDR1^edF1072L
  fold higher susceptibility versus Dd2-B2: 3.6 fold
[1]; PfMDR1^edS1075I
  fold increased susceptibility versus Dd2-B2: 5.1 fold
[1]; [18]
  fold higher susceptibility versus Dd2-B2: 3.7 fold

## CN(C)c1ccc2nc3ccc(=[N+](C)C)cc-3sc2c1 [Methylene Blue, methylene blue]
[5]; positive control at 3′ the GAM IC50, in words
  transmission-blocking activity: maximal
[6]; read-out: Mean IC50 (lower 95% CI - upper 95% CI) Male carry-over
  IC50: 61.5 nM
[6]; read-out: Mean IC50 (lower 95% CI - upper 95% CI) Male wash-out
  IC50: 147 nM
[7]; read-out: Mean IC50 (lower 95% CI - upper 95% CI) Female carry-over
  IC50: 162 nM
[7]; read-out: Mean IC50 (lower 95% CI - upper 95% CI) Female wash-out
  IC50: 846 nM

## CC1(C)N=C(N)N=C(N)N1OCCCOc1cc(Cl)c(Cl)cc1Cl [WR99210]
[2]
  reduction of Hb levels within parasites: no significant changes

## ferroquine
[1]; PfMDR1^edS1075I
  changes in susceptibility: no changes

## CC(C)(C)c1ccc(O)c(CNC2CCCCC2)c1 [GNF-Pf-5310]
[8]
  early-stage gametocytocidal activity: potent
[5]
  reduction in oocyst density per infected mosquito midgut: 73%
  reduction in infection prevalence (percentage of infected mosquitoes): no reduction
[9]
  inhibition of HEK293 cells: < 50%
[10]
  IC50: < 25 nM
[11]
  late-stage gametocytocidal activity: potent
[6]; in words
  activity on male gametes / exflagellation: no activity
[7]; in words
  activity on female gamete formation: no activity
[12]
  reduction in male GAM exflagellation rates: no effect
[13]
  IC50: < 25 nM
[14]
  IC50: < 25 nM

## CCNCCCC(C)Nc1ccnc2cc(Cl)ccc12 (stereo not shown) [md-CQ, monodesethyl-CQ]
[1]; PfMDR1^edS1075I
  changes in susceptibility: no changes

## CCCOC(=O)C1=C(C)NC2=C(C(=O)CC(c3ccc(OC)c(OC)c3)C2)C1c1ccccc1F (stereo not shown) [GNF-Pf-5668]
[8]
  early-stage gametocytocidal activity: potent
[1]; GNF-Pf-5668-selected clone 3C4D2, PfMDR1 F1072L (AB 67%)
  fold increase in IC50 compared to parental Dd2-B2: 37 fold
[15]
  activity against liver-stage parasites: inactive
[16]; 70 mg/kg intraperitoneal
  reduction of parasitemia compared to vehicle-treated mice: 43%
[16]; 100 mg/kg intraperitoneal
  reduction of parasitemia compared to vehicle-treated mice: 91%
[5]
  reduction in oocyst density per infected mosquito midgut: 95–99%
  reduction in infection prevalence (percentage of infected mosquitoes): 57%
[17]
  reduction in oocyst burden: No effect
  reduction in the number of infected mosquitoes: No effect
[9]
  inhibition of HEK293 cells: < 50%
[10]
  IC50: < 25 nM
[11]
  late-stage gametocytocidal activity: potent
[12]
  reduction in male GAM exflagellation rates: 70%
[13]
  IC50: < 25 nM
[14]
  IC50: < 25 nM

## COc1ccc(C2CC(=O)C3=C(C2)NC(C)=C(C(=O)OC(C)C)C3c2ccccc2C)cc1OC (stereo not shown) [GNF-Pf-5640]
[8]
  early-stage gametocytocidal activity: potent
[1]; GNF-Pf-5640-selected clone 2C4C3, PfMDR1 S1075I
  fold increase in IC50 compared to parental Dd2-B2: 77 fold
[1]; GNF-Pf-5640-selected clone 3H9C7, PfMDR1 Y290F
  fold increase in IC50 compared to parental Dd2-B2: 79 fold
[15]
  activity against liver-stage parasites: inactive
[9]
  inhibition of HEK293 cells: < 50%
[10]
  IC50: < 25 nM
[11]
  late-stage gametocytocidal activity: potent
[13]
  IC50: < 25 nM
[14]
  IC50: < 25 nM

## CCN(CC)CCCC(C)Nc1ccnc2cc(Cl)ccc12 (stereo not shown) [CQ, chloroquine]
[1]; PfMDR1^edS1075I
  changes in susceptibility: no changes

## Clc1ccc2c(N3CCN(CCCN4CCN(c5ccnc6cc(Cl)ccc56)CC4)CC3)ccnc2c1 [piperaquine]
[1]; PfMDR1^edS1075I
  changes in susceptibility: no changes

## C[C@H]1[C@@H](O)O[C@@H]2O[C@@]3(C)CC[C@H]4[C@H](C)CC[C@@H]1[C@@]24OO3 [DHA, dihydroartemisinin, reference compound]
[1]; all three mutations (F1072L, S1075I, Y290F)
  fold increased susceptibility versus Dd2-B2: ~ 1.6 fold
[17]
  reduction in oocyst burden: 75%
  reduction in the number of infected mosquitoes: 65%

## CCNCc1cc(Nc2ccnc3cc(Cl)ccc23)ccc1O [md-ADQ, md-amodiaquine]
[1]; PfMDR1^edS1075I
  changes in susceptibility: no changes
